High-throughput results: PubChem BioAssay, The Scripps Research Institute Molecular Screening Center
M4 ag: CHRM4 agonism in calcium assay | P08173 | CHO-K1 hM4/Gqi5, Fluo-8 calcium fluorescence; vehicle 0%, full acetylcholine response 100% | activation, % at 3 µM | actives 0.14% (n = 360,000) | AID 624127;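 active means activation above the run mean over all test wells plus 3 SD, cut at about 32% in these data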;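 further: peak over basal fluorescence ratio per well then scaled between controls; 0% = DMSO wells and 100% = acetylcholine at EC100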
Target sequence (P08173 whole entry, looked up): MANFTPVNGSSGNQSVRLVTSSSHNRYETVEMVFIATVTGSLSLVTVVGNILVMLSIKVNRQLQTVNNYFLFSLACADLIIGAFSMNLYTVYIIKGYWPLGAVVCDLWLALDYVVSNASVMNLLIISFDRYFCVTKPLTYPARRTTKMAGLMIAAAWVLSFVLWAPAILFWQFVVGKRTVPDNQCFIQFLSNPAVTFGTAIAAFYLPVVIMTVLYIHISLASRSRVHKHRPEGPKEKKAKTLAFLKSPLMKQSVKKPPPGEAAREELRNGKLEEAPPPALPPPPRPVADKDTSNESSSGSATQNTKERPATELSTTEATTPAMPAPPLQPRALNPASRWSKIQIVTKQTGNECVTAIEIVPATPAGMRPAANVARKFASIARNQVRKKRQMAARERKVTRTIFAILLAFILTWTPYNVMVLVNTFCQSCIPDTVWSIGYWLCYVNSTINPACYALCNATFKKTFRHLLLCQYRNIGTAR
CHRM5 antagonist: antagonists of human muscarinic M5 receptor (CHRM5) | inhibition, % at 3 µM | actives 0.59% (n = 360,000) | AID 624040 | CHO-hM5 cells, Fluo-8 calcium fluorescence, ACh EC80;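 active means inhibition above a per-plate cutoff, the mean of that plate's test compounds plus 3 SD, cut at about 27% in these data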;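 further: 0% = acetylcholine EC80 with DMSO and 100% = DMSO without agonist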
M4 antag: blocks acetylcholine activation of human M4 receptor; CHO-hM4 cells, ACh EC80, Fluo-8 calcium fluorescence; inhibition, % at 3 µM; actives 0.73% (n = 360,000); AID 624125;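 active means inhibition above its plate's cutoff, the mean inhibition of sample wells plus 3 SD, cut at about 27% in these data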;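 further: 0% = acetylcholine EC80 with DMSO and 100% = DMSO without agonist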
CHRM5 PAM: potentiates acetylcholine response at human M5 receptor. activation, % at 3 µM. actives 0.3% (n = 360,000). CHO-K1 hM5, Fluo-8 calcium, ACh EC20 PAM; 0% = ACh EC20, 100% = ACh EC100;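 active means activation above the run cutoff, the mean activation of all test compounds plus 3 SD, cut at about 18% in these data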
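Replicates: One well per compound, no replicates | System: Human M5 receptor in CHO-K1 cells | Benchmarks: Low control EC20 acetylcholine (0%), high control EC100 acetylcholine (100%) | Probe or stimulus: Acetylcholine, EC20 level | Times: Fluo-8 loading 80 min at 37 °C plus 30 min room temperature | Signal: Intracellular calcium via Fluo-8 fluorescence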
CHRM4 PAM: CHRM4 positive allosteric modulation. P08173. CHO-K1 hM4/Gqi5, Fluo-8 calcium fluorescence, ACh EC20; 0% = ACh EC20, 100% = maximal ACh. activation, % at 3 µM. actives 0.4% (n = 360,000);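 active means activation above its plate's cutoff, the mean activation of sample wells plus 3 SD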
M5 ag: CHRM5 agonism in calcium assay; P08912; CHO-K1 hM5 cells, Fluo-8 calcium fluorescence; 0% DMSO wells, 100% maximal acetylcholine response; activation, % at 3 µM; actives 0.19% (n = 360,000); AID 624037;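 active means activation above the run's mean over test compounds plus 3 SD, cut at about 23% in these data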;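 further: signal is peak over basal fluorescence ratio across the kinetic read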
* hit, by the source's call. This is a sample that favours compounds with a hit; in the whole collection about 1.9% have one here.

SMILES	M4 ag	CHRM5 antagonist	M4 antag	CHRM5 PAM	CHRM4 PAM	M5 ag
Cc1ccc(-c2csc(N/N=C/c3ccco3)n2)cc1	-0.5	9.4	-0.8	-7.1	9.3	3.8
CC(C)CCN1C(=O)c2cccc3c(N)ccc(c23)C1=O	97.4*	70.1*	47.3*	-31.6	-17.5	313.1*
O=C(CN1CCCCC1)N1CCCc2ccccc21	0.2	8.4	12.5	-4.4	-3.3	-5.7
CC1CCCN(C(=O)CCNS(=O)(=O)c2ccc3c(c2)c(=O)n(C)c(=O)n3C)C1 (stereo not given)	0.6	-3.7	-0.8	6.8	14.6*	-1.5
COc1cc(OC)cc(-c2noc(-c3csc([C@@H]4C[C@H](O)[C@@H](CO)O4)n3)n2)c1	3.4	2.0	-12.4	-1.6	9.1	-1.9
O=C(Nc1ccccc1C(=O)O)c1cc(S(=O)(=O)N2CCCCCC2)ccc1Cl	-2.0	-7.3	-0.8	5.9	15.0	0.4
O=C(Nc1ccc(Cl)c(Cl)c1)c1cccc(S(=O)(=O)NCc2cccnc2)c1	22.7	33.6*	21.7	-18.5	-11.4	13.4
Cn1nnnc1SCC(=O)Nc1ccccc1[N+](=O)[O-]	0.9	-3.9	-7.8	2.5	5.1	-4.2
Cc1ccc(C(C)C)c(OCCn2ccnc2C)c1	5.2	57.4*	51.5*	-17.5	-17.5	-7.5
COc1ccc(CCNC(=O)c2cc(-c3cc(C)cc(C)c3O)n[nH]2)cc1OC	5.8	8.0	39.4*	-10.6	-8.5	-3.9
COc1cccc(NC(=O)CSCC(=O)O)c1	0.1	2.9	4.7	-2.9	32.7*	1.2
Cc1ccc(NN2C(=O)C=C(c3ccc(Cl)cc3)C2=O)cc1	9.1	22.8	70.4*	-2.5	-13.6	10.1
Cn1cccc1/C=N/n1c(-c2ccco2)n[nH]c1=S	1.2	1.3	-0.8	-2.4	1.9	-1.5
CC1(C)Cc2cccc(OC(=O)NC3CCCCC3)c2O1	0.3	1.0	6.6	-0.2	3.1	5.9
O=C(NC1CCCCCCC1)c1cc(COc2ccc3ncccc3c2)on1	12.9	35.6*	34.0*	-32.6	-25.5	-3.8
FC(F)(F)c1cc(CCN2CCNC[C@@H]2CC2CCCCC2)cc(C(F)(F)F)c1	0.0	25.5	29.1*	-39.4	-8.1	-10.9
Cc1[nH]c2ccc3ncccc3c2c1C	1.6	-5.9	-9.8	-1.4	11.2	-3.3
Nc1cc(N)cc(-c2nc3ccccc3[nH]2)c1	-0.1	-4.5	26.5*	4.6	8.8	0.0
COc1ccc(CC(=O)Nc2cccc(S(=O)(=O)N3CCCCCC3)c2)cc1OC	14.2	32.2*	10.6	-19.4	-11.1	9.2
Cc1ccc(Cn2cc(CN3CC(N4CCSCC4)CS3(=O)=O)nn2)cc1 (stereo not given)	0.3	-0.8	-16.4	-2.6	11.8	0.7
CCN1CCN(c2c(/C=C3\SC(=S)N(Cc4ccco4)C3=O)c(C)c(C#N)c(=O)n2C)CC1	20.6	14.6	7.1	-20.0	-31.9	57.4*
CC1(C(=O)NCc2ccccc2)CN(S(C)(=O)=O)CC(=O)N1Cc1cccc(F)c1 (stereo not given)	5.7	5.6	-6.4	-0.9	23.9*	1.8
COc1ccccc1C(=O)COC(=O)c1ccccc1O	2.2	33.2*	-5.9	-12.8	6.3	-3.9
COc1ccc(S(=O)(=O)NC(=O)C2(C)CCN2C(=O)Cc2cc(C)cc(C)c2)cc1 (stereo not given)	0.7	-3.2	-2.9	4.1	-0.5	0.2
COc1ccc(CCNC(=O)c2cc3ccc(Cl)cc3nc2N)cc1	19.7	21.3	13.1	-22.6	-6.8	6.1
SMILES	M4 ag	CHRM5 antagonist	M4 antag	CHRM5 PAM	CHRM4 PAM	M5 ag
CC(C)CCN1C(=O)c2ccccc2C1C(=O)NCc1cccnc1 (stereo not given)	2.1	-9.4	10.4	2.9	20.9*	-7.9
Fc1ccc(-c2csc3[n+]2CCS3)cc1	-0.1	-1.4	-0.1	2.8	3.8	-15.9
O=C(CSc1nnnn1C1CC2CCC1C2)Nc1ccnc2ccccc12 (stereo not given)	14.6	31.9*	25.2	-15.6	-15.9	10.4
O=C(Nc1ccccc1)c1ccc(CN2CCC(Cc3ccccc3)CC2)cc1	2.4	9.9	32.2*	-13.2	-16.4	-8.3
O=C(Nc1ccc(F)cc1)Nc1cccnc1Cl	3.5	1.4	32.3*	-6.6	-16.6	2.7
CCNC(=O)C[C@@H]1C=C[C@@H](NS(=O)(=O)c2ccc(F)cc2)[C@@H](CO)O1	2.3	2.9	20.9	1.7	3.8	-0.1
O=c1[nH]c2ccccc2nc1/C=C(\O)c1cccs1	11.6	14.1	6.4	-16.0	-6.6	31.4*
COCCCNC(=O)c1cccc2c(-c3cccc(C(N)=O)c3)coc12	4.4	-2.5	-8.0	0.1	-1.6	3.1
CCOC(=O)c1ccccc1Cc1nc2ccccc2c(=O)[nH]1	0.7	43.7*	-1.6	-21.0	-6.4	-10.4
O=C(O)c1ccc(NC(=S)NC(=O)c2cccc(COc3ccccc3)c2)cc1	0.4	12.2	-8.7	-5.1	-2.4	1.6
O=C(O)c1ccc(Cl)c(S(=O)(=O)N(Cc2ccccc2)c2ccccc2)c1	0.4	12.9	9.4	2.8	1.9	-1.4
Cn1c(N)c(C(=O)COC(=O)Cc2ccsc2)c(=O)n(C)c1=O	2.8	-4.3	3.1	6.6	22.4*	0.1
CCCS(=O)(=O)NC(=O)C1(C)CCCN(C(=O)c2ccc3ccccc3n2)C1 (stereo not given)	0.4	5.1	-9.2	-1.2	2.7	0.3
CCOc1ccc(NC(=O)CN2C(=O)NC(C)(c3ccc(OC(F)F)cc3)C2=O)cc1 (stereo not given)	51.0*	20.1	11.3	2.5	-9.8	16.7
Cc1cc(C)c(NC(=S)NC(NC(=O)c2ccccc2)C(Cl)(Cl)Cl)c(C)c1 (stereo not given)	7.3	27.0*	6.6	15.6	-0.6	4.7
